ChEMBL document CHEMBL1142225, “Inhibiting HIV-1 integrase by shifting its oligomerization equilibrium” (Proc Natl Acad Sci U S A, 2007)
Activity calls are given as the source filed them. The rule behind the calls is not given here.

Columns and labels:
[1] = test system: Human immunodeficiency virus 1; test: Inhibition of HIV1 in sup T1 cells assessed as total reverse transcribed viral DNA at 2 uM by PCR; assay type: functional, organism-based
Method in brief: (§1)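 Sup T1 cells (RPMI 1640, 10% FCS) were pretreated 2 h with compound, then infected with HIV-1 Δenv/VSV-G (HXB2 backbone) at MOI 2 for 6 h. Total viral DNA was detected by Gag-specific PCR on 10 ng DNA with 3.5 mM MgCl2 and 29 cycles.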

[2] = target: Human immunodeficiency virus type 1 integrase (Human immunodeficiency virus 1, UniProt Q7ZJM1); test: Binding affinity to HIV1 integrase tetrameric form by fluorescence anisotrophy
Method in brief: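 Fluorescence anisotropy at 10°C in 20 mM Tris pH 7.4/185 mM NaCl (ionic strength 190 mM). His-tagged IN was titrated into fluorescein-labeled LEDGF/p75 peptide (0.05–0.1 μM) in 20 aliquots at 1-min intervals. Excitation was 480 nm and emission 530 nm. Kd was obtained from a Hill-equation fit.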

[3] = target: Human immunodeficiency virus type 1 integrase (Human immunodeficiency virus 1) (UniProt Q7ZJM1); test: Inhibition of HIV1 integrase binding to LTR DNA by fluorescence anisotrophy
Method in brief: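 Competition anisotropy at 10°C in 20 mM Tris pH 7.4/185 mM NaCl. LEDGF/p75 peptide (500 nM) was preincubated 0.5 h with His-tagged IN (4 μM), then titrated into fluorescein-labeled 36-mer HIV-1 LTR DNA (10 nM). Excitation 480 nm, emission 530 nm.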

[4] = target: Human immunodeficiency virus type 1 integrase (Human immunodeficiency virus 1) (UniProt Q7ZJM1); test: Inhibition of HIV1 integrase 3'-end processing activity
[5] = target: Human immunodeficiency virus type 1 integrase (Human immunodeficiency virus 1) (UniProt Q7ZJM1); test: Inhibition of HIV1 integrase 3'-end processing activity at 21 uM
[6] = target: Human immunodeficiency virus type 1 integrase (Human immunodeficiency virus 1) (UniProt Q7ZJM1); test: Inhibition of HIV1 integrase strand transfer activity in presence of LTR DNA template
[7] = test system: Human immunodeficiency virus 1; test: Inhibition of HIV1 Tat-mediated HIV1 reporter gene expression in human TZM-bl HeLa MAGI cells; assay type: functional, organism-based
Method in brief: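 TZM-bl (HeLa MAGI) cells carrying a Tat/TAR-driven β-galactosidase reporter were grown in DMEM with 10% FCS, seeded at 10 × 10^3 cells per well, and infected with HIV-1 at equal MOI. Read-out was reporter expression by MAGI assay.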

[8] = test system: Human immunodeficiency virus 1; test: Inhibition of HIV1 replication in human H9 cells assessed as reduction of p24 protein level after 10 days; assay type: functional, organism-based
Method in brief: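 H9 T-lymphoid cells were preincubated 2 h with compound, then infected with wild-type HIV-1 HXB2 at MOI 0.1 (1 h adsorption at 37°C, then washed). Cells were cultured 10 days, and p24 released into the medium was measured by capture assay.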

[9] = test system: Human immunodeficiency virus 1; test: Inhibition of HIV1 genome integration assessed as integrated viral DNA level at 2.5 uM by RT-PCR method; assay type: functional
Method in brief: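 Integrated proviral DNA in infected cells was measured by nested real-time PCR. The second round used SYBR green with 300 nM primers and 50 cycles (95°C 15 s, 60°C 60 s). Quantification used a standard curve from full-length HIV-1 HXB2 plasmid (5 ng–0.25 fg). Samples were run in quadruplicate. Results are expressed as percentage of integrated viral DNA.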

HeLa = test: Toxicity against human HeLa cells by MTT method; assay type: cell-based
[10] = test system: Human immunodeficiency virus 1; test: Effect on HIV1 replication in sup T1 cells assessed as total reverse transcribed viral DNA level at 12.5 uM by PCR; assay type: functional, organism-based; method in brief: as §1

Chain of Human immunodeficiency virus type 1 integrase (Human immunodeficiency virus 1) (Q7ZJM1 as listed by the source): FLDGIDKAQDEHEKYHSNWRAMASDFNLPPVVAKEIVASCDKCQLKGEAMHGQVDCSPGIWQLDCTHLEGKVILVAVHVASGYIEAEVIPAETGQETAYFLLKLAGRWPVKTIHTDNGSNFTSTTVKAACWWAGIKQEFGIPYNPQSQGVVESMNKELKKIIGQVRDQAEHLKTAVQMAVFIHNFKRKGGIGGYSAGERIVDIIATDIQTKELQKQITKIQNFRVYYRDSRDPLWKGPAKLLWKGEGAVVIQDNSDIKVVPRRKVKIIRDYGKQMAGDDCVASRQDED
Chain of Human immunodeficiency virus type 1 integrase (Q7ZJM1 whole entry): as the sequence (Q7ZJM1 as listed by the source) above

| Compound | Activity [1] | Kd [2] [µM] | Activity [3] | Activity [4] | Activity [5] | Activity [6] | Activity [7] | Activity [8] | inhibition at 2.5 µM [9] [%] | Activity (HeLa) | Activity [10] | fold inhibition [3] [fold] |
| --- | --- | --- | --- | --- | --- | --- | --- | --- | --- | --- | --- | --- |
| Cc1cn([C@H]2C[C@H](N=[N+]=[N-])[C@@H](CO)O2)c(=O)[nH]c1=O | Active |  |  |  |  |  |  |  |  |  |  |  |
| H-WKKIRRFVSQVIM-OH |  | 12 | 6 | Active | Active | Active | Dose-dependent effect | Active | > 90 | Non-toxic | inactive |  |
| H-WNSLKIDNLDV-OH |  | 3.7 |  | Active |  |  | Dose-dependent effect | Active | > 90 | Non-toxic | inactive | 3 |
| H-WIHAEIKNSLKIDNLDVNRCIEALD-OH |  | 4.4 |  |  |  |  |  |  |  |  |  | 3 |
